Columns and labels:
Type in all cases: functional
[1] = system: Amaranthus retroflexus; experiment: Herbicidal activity against Amaranthus retroflexus assessed as growth inhibition at 75 g of active ingredient/ha administered using post-emergence treatment measured 15 days post treatment protocol under greenhouse conditions
Method in brief: (§1)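 Test agents were formulated as 100 g/L emulsified concentrates (DMF solvent, TW-80 emulsifier), diluted with water and sprayed postemergence on pot-grown weeds. Seeds were sown 1-3 cm deep in clay soil (pH 6.5, 1.6% organic matter, 37.3% clay, CEC […]) and grown at 15–30 °C in a greenhouse. Dicots were treated at the two-leaf stage. Untreated and DMF-treated plants served as controls. Activity was scored visually 15 days after treatment.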

[2] = system: Setaria viridis; experiment: Herbicidal activity against Setaria viridis (green foxtail) assessed as growth inhibition at 75 g of active ingredient/ha administered using post-emergence treatment measured 15 days post treatment protocol under greenhouse conditions; method in brief: as §1
[3] = system: Chenopodium album; experiment: Herbicidal activity against Chenopodium album assessed as growth inhibition at 150 g of active ingredient/ha administered using post-emergence treatment measured 15 days post treatment protocol under greenhouse conditions; method in brief: as §1
[4] = system: Senna tora; experiment: Herbicidal activity against Senna tora assessed as growth inhibition at 37.5 g of active ingredient/ha administered using post-emergence treatment measured 15 days post treatment protocol under greenhouse conditions; method in brief: as §1
[5] = system: Senna tora; experiment: Herbicidal activity against Senna tora assessed as growth inhibition at 150 g of active ingredient/ha administered using post-emergence treatment measured 15 days post treatment protocol under greenhouse conditions; method in brief: as §1
[6] = system: Echinochloa crus-galli; experiment: Herbicidal activity against Echinochloa crus-galli (barnyard grass) assessed as growth inhibition at 75 g of active ingredient/ha administered using post-emergence treatment measured 15 days post treatment protocol under greenhouse conditions; method in brief: as §1
[7] = system: Chenopodium album; experiment: Herbicidal activity against Chenopodium album assessed as growth inhibition at 37.5 g of active ingredient/ha administered using post-emergence treatment measured 15 days post treatment protocol under greenhouse conditions; method in brief: as §1
[8] = system: Portulaca oleracea; experiment: Herbicidal activity against Portulaca oleracea assessed as growth inhibition at 150 g of active ingredient/ha administered using post-emergence treatment measured 15 days post treatment protocol under greenhouse conditions; method in brief: as §1
[9] = system: Cerastium arvense; experiment: Herbicidal activity against Cerastium arvense assessed as growth inhibition at 150 g of active ingredient/ha administered using post-emergence treatment measured 15 days post treatment protocol under greenhouse conditions; method in brief: as §1
[10] = system: Digitaria sanguinalis; experiment: Herbicidal activity against Digitaria sanguinalis (hairy crabgrass) assessed as growth inhibition at 37.5 g of active ingredient/ha administered using post-emergence treatment measured 15 days post treatment protocol under greenhouse conditions; method in brief: as §1
[11] = system: Brassica juncea; experiment: Herbicidal activity against Brassica juncea assessed as growth inhibition at 150 g of active ingredient/ha administered using post-emergence treatment measured 15 days post treatment protocol under greenhouse conditions; method in brief: as §1
[12] = system: Echinochloa crus-galli; experiment: Herbicidal activity against Echinochloa crus-galli (barnyard grass) assessed as growth inhibition at 150 g of active ingredient/ha administered using post-emergence treatment measured 15 days post treatment protocol under greenhouse conditions; method in brief: as §1
[13] = system: Portulaca oleracea; experiment: Herbicidal activity against Portulaca oleracea assessed as growth inhibition at 37.5 g of active ingredient/ha administered using post-emergence treatment measured 15 days post treatment protocol under greenhouse conditions; method in brief: as §1
[14] = system: Amaranthus retroflexus; experiment: Herbicidal activity against Amaranthus retroflexus assessed as growth inhibition at 37.5 g of active ingredient/ha administered using post-emergence treatment measured 15 days post treatment protocol under greenhouse conditions; method in brief: as §1
[15] = system: Chenopodium album; experiment: Herbicidal activity against Chenopodium album assessed as growth inhibition at 75 g of active ingredient/ha administered using post-emergence treatment measured 15 days post treatment protocol under greenhouse conditions; method in brief: as §1
[16] = system: Setaria viridis; experiment: Herbicidal activity against Setaria viridis (green foxtail) assessed as growth inhibition at 150 g of active ingredient/ha administered using post-emergence treatment measured 15 days post treatment protocol under greenhouse conditions; method in brief: as §1
[17] = system: Setaria viridis; experiment: Herbicidal activity against Setaria viridis (green foxtail) assessed as growth inhibition at 37.5 g of active ingredient/ha administered using post-emergence treatment measured 15 days post treatment protocol under greenhouse conditions; method in brief: as §1
[18] = system: Amaranthus retroflexus; experiment: Herbicidal activity against Amaranthus retroflexus assessed as growth inhibition at 150 g of active ingredient/ha administered using post-emergence treatment measured 15 days post treatment protocol under greenhouse conditions; method in brief: as §1
[19] = system: Portulaca oleracea; experiment: Herbicidal activity against Portulaca oleracea assessed as growth inhibition at 75 g of active ingredient/ha administered using post-emergence treatment measured 15 days post treatment protocol under greenhouse conditions; method in brief: as §1
[20] = system: Echinochloa crus-galli; experiment: Herbicidal activity against Echinochloa crus-galli (barnyard grass) assessed as growth inhibition at 37.5 g of active ingredient/ha administered using post-emergence treatment measured 15 days post treatment protocol under greenhouse conditions; method in brief: as §1
[21] = system: Brassica juncea; experiment: Herbicidal activity against Brassica juncea assessed as growth inhibition at 37.5 g of active ingredient/ha administered using post-emergence treatment measured 15 days post treatment protocol under greenhouse conditions; method in brief: as §1
[22] = system: Eclipta prostrata; experiment: Herbicidal activity against Eclipta prostrata assessed as growth inhibition at 37.5 g of active ingredient/ha administered using post-emergence treatment measured 15 days post treatment protocol under greenhouse conditions; method in brief: as §1
[23] = system: Digitaria sanguinalis; experiment: Herbicidal activity against Digitaria sanguinalis (hairy crabgrass) assessed as growth inhibition at 75 g of active ingredient/ha administered using post-emergence treatment measured 15 days post treatment protocol under greenhouse conditions; method in brief: as §1
[24] = system: Cerastium arvense; experiment: Herbicidal activity against Cerastium arvense assessed as growth inhibition at 75 g of active ingredient/ha administered using post-emergence treatment measured 15 days post treatment protocol under greenhouse conditions; method in brief: as §1
[25] = system: Digitaria sanguinalis; experiment: Herbicidal activity against Digitaria sanguinalis (hairy crabgrass) assessed as growth inhibition at 150 g of active ingredient/ha administered using post-emergence treatment measured 15 days post treatment protocol under greenhouse conditions; method in brief: as §1
[26] = system: Brassica juncea; experiment: Herbicidal activity against Brassica juncea assessed as growth inhibition at 75 g of active ingredient/ha administered using post-emergence treatment measured 15 days post treatment protocol under greenhouse conditions; method in brief: as §1
[27] = system: Senna tora; experiment: Herbicidal activity against Senna tora assessed as growth inhibition at 75 g of active ingredient/ha administered using post-emergence treatment measured 15 days post treatment protocol under greenhouse conditions; method in brief: as §1
[28] = system: Cerastium arvense; experiment: Herbicidal activity against Cerastium arvense assessed as growth inhibition at 37.5 g of active ingredient/ha administered using post-emergence treatment measured 15 days post treatment protocol under greenhouse conditions; method in brief: as §1
[29] = system: Eclipta prostrata; experiment: Herbicidal activity against Eclipta prostrata assessed as growth inhibition at 75 g of active ingredient/ha administered using post-emergence treatment measured 15 days post treatment protocol under greenhouse conditions; method in brief: as §1

Compound: Cc1nn(-c2cc(NS(C)(=O)=O)c(Cl)cc2Cl)c(=O)n1C(F)F [SULFENTRAZONE]
- growth inhibition (GI) [1]: 100%
- growth inhibition (GI) [2]: 50%
- growth inhibition (GI) [3]: 100%
- growth inhibition (GI) [4]: >80%
- growth inhibition (GI) [5]: >80%
- growth inhibition (GI) [6]: 50%
- growth inhibition (GI) [7]: 100%
- growth inhibition (GI) [8]: 100%
- growth inhibition (GI) [9]: 100%
- growth inhibition (GI) [10]: 50%
- growth inhibition (GI) [11]: 100%
- growth inhibition (GI) [12]: <50%
- growth inhibition (GI) [13]: 100%
- growth inhibition (GI) [14]: 100%
- growth inhibition (GI) [15]: 100%
- growth inhibition (GI) [16]: >80%
- growth inhibition (GI) [17]: <50%
- growth inhibition (GI) [18]: 100%
- growth inhibition (GI) [19]: 100%
- growth inhibition (GI) [20]: 50%
- growth inhibition (GI) [21]: >80%
- growth inhibition (GI) [22]: 100%
- growth inhibition (GI) [23]: 50%
- growth inhibition (GI) [24]: 100%
- growth inhibition (GI) [25]: <50%
- growth inhibition (GI) [26]: 100%
- growth inhibition (GI) [27]: >80%
- growth inhibition (GI) [28]: >80%
- growth inhibition (GI) [29]: 100%
